# DAGLB inh = DAGLB lipase inhibitors, primary screen, biochemical, fluorescence, HTS. Diacylglycerol lipase-beta (Homo sapiens), Q8NCG7. HEK293T DAGLB membrane lysate, EnzChek fluorogenic substrate. inhibition, % at 5.17 µM. 0.059% of 340,000 active; in the data active means inhibition above about 34%;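 further: 0% = enzyme with vehicle and 100% = wells lacking enzyme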
# Target sequence (Q8NCG7 whole entry, looked up): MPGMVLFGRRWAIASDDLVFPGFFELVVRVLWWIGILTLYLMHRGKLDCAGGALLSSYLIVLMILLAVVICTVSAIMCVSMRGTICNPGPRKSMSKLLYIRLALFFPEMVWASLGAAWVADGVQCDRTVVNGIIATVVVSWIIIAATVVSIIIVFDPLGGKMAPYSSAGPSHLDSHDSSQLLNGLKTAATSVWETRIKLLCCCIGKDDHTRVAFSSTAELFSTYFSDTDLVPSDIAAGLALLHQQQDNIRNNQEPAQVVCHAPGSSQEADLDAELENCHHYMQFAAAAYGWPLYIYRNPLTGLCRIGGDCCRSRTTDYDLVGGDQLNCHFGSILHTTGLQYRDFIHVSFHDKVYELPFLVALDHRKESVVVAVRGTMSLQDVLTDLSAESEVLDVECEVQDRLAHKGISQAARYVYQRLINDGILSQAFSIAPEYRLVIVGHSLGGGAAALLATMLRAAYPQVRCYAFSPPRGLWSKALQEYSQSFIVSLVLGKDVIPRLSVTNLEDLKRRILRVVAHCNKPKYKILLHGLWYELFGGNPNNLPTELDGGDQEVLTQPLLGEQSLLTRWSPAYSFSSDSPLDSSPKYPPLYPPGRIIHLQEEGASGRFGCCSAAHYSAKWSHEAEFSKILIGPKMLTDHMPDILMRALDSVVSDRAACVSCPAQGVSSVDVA
# VLA-4 inh = inhibition in human VLA-4 binding assay, primary screen, VLA-4 allosteric modulator project, MLPCN library, flow cytometry, VLA-4 expressing cells; Integrin alpha-4 (Homo sapiens), P13612; ligand binding flow cytometry; inhibition, % (about 7 µM as worked out from the volumes in the protocol); 0.2% of 330,000 active; in the data active means inhibition above about 50%
# MT1-MMP act inh = blockers of MT1-MMP proenzyme processing, primary screen, HT1080 RFP-PRO-GFP cells, GFP/RFP fluorescence. GFP/RFP ratio fluorescence, overnight; percent of plate control window, DMSO zero. GFP/RFP ratio change, % at 20 µM. 0.061% of 360,000 active;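 active means GFP/RFP ratio change of at least 30% with cell ATP level not reduced by more than half and red fluorescence within 50% of control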
#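 Assay system – RFP-PRO-GFP reporter HT1080 cells · Compound dosing – single dose of 20 µM compound, 1% DMSO final · Incubation – overnight compound exposure at 37 °C · Measure – GFP/RFP fluorescence ratio · Benchmarks – DMSO wells and RFP-L50D-GFP cells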
# FGF22 binding = binders of human FGF22 protein, primary screen, FGF22 synaptogenesis inhibitor project, biophysical, thermal shift, single point; Fibroblast growth factor 22 (Homo sapiens), Q9HCT0; recombinant FGF22 thermal shift, SYPRO orange fluorescence; percent of sucrose octasulfate shift, DMSO zero; activity (Tm shift, normalised), % at 9.99 µM; 1.5% of 340,000 active; AID 651658, 2012;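 active means mean Tm shift, scaled 0 neutral to 100 positive control, at about 1.3% or above, every replicate too, limit read from the data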
# Exocytosis inh = LAMP-1 surface exposure blockers, TALL-104 cells – cell-based, flow cytometry, MLPCN library, primary screen. TALL-104 LAMP-1 surface exposure; cells stimulated with thapsigargin and PMA. inhibition, % at 10 µM. 0.66% of 360,000 active. AID 651702, 2012;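 active means inhibition above about 55%, limit read from the data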
# ABCB6 inh 2 = ABCB6 transporter inhibitors, primary screen, K562-ABCB6 cells, flow cytometry, MLPCN library. K562-ABCB6 porphyrin accumulation, 1 h; stronger effect = lower value. 0.19% of 360,000 active. fluorescence ratio to DMSO, % at 10 µM;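 active means fluorescence ratio to DMSO below 75%, the collection mean minus 3 SD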;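 further: signal is porphyrin accumulated inside mitochondria; 100% equals median channel fluorescence of DMSO control wells; lower ratio means ABCB6 inhibition with less porphyrin fluorescence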
# Numbers without * were called inactive; x = no result given; ! = not confirmed by another sample. A selection: hits, their analogues and other compounds. The true share with any hit is near 2%.
SMILES,DAGLB inh,VLA-4 inh,MT1-MMP act inh,FGF22 binding,Exocytosis inh,ABCB6 inh 2
Cc1ccc(S(=O)(=O)N(C)C[C@H]2OCCCC[C@@H](C)Oc3ccc(NS(=O)(=O)c4cn(C)cn4)cc3C(=O)N([C@@H](C)CO)C[C@H]2C)cc1,x,x,x,0.1,x,x
CCc1ccc(OCc2nnc(SCC(=O)N3CCOCC3)o2)cc1,-0.3,-0.1,1.9,-0.1,0.1,92.0
O=C(Nc1ccc2c(c1)OCO2)c1ccc(S(=O)(=O)N2CCCC2)cc1,-1.8,-1.2,-1.4,44.9*,1.1,98.0
Cc1ccc(SCC(=O)NCC2CCCO2)cc1 (centres undefined),-2.1,1.1,-1.8,43.2*,-0.8,95.0
Cc1c(OCc2ccccc2)c(=O)ccn1Cc1ccccc1,-0.6,1.5,-4.6,x,-3.3,107.0
O=C(NNc1ccccc1)c1ccc(Cl)c(Cl)c1,-2.5,x,5.9,43.2*,-6.3,89.0
COc1ccc(CN(C)C[C@H]2Oc3ccc(NC(=O)C4CCCCC4)cc3CC(=O)N([C@@H](C)CO)C[C@H]2C)cc1,x,x,x,1.7*,x,x
S=C(NCC1CCCO1)NC1CCCCC1 (centres undefined),2.3,0.0,1.6,43.3*,-1.9,97.0
COc1cc(N=c2ssnc2Cl)cc(OC)c1OC,-2.3,3.1,-1.0,x,99.3*,99.0
O=C(Cc1cccnc1)N[C@@H]1CC[C@H](CCNS(=O)(=O)c2ccccc2Cl)O[C@@H]1CO,x,x,x,0.4,x,x
CCCCN(C)CC(O)Cn1cc(/C=C/C(=O)c2ccc(C)cc2)c2ccccc21 (centres undefined),0.4,31.3,-17.1,-0.2,69.5*,94.0
C[C@H]1CN([C@@H](C)CO)S(=O)(=O)c2ccc(-c3cncnc3)cc2O[C@@H]1CN(C)C(=O)c1cccc(F)c1,x,x,x,0.3,x,x
CO[C@@H]1CN(C)C(=O)c2ccc(NC(=O)CN(C)C)cc2OC[C@@H](C)N(C(=O)C2CCOCC2)C[C@H]1C,x,x,x,0.0,x,x
O=C(C[C@@H]1CC[C@H]2[C@@H](COC[C@H](O)CN2C(=O)Nc2ccccc2)O1)NCCCN1CCOCC1,x,x,x,-0.2,x,x
COc1ccc(/C=C/C(=O)Nc2cccc(S(=O)(=O)N3CCOCC3)c2)cc1OC,-0.8,x,3.0,0.1,0.4,93.0
O=C1OC(Cc2ccccc2)(c2ccccc2)c2ccccc21 (centres undefined),-9.8,x,7.6,44.4*,-26.9,101.0
Cc1cc(C)cc(S(=O)(=O)c2cnc3ccccc3n2)c1,-3.1,11.1,-6.4,43.1*,-1.9,103.0
CCOC(=O)OCC(=O)C1(O)CCC2C3CCC4=CC(=O)CCC4(C)C3C(O)CC21C (centres undefined),0.8,x,-2.4,0.0,1.7,96.0
O=C(COC(=O)c1ccccc1Cl)NC(=O)NCc1ccccc1,-1.2,9.8,-0.4,0.1,-1.1,101.0
Cc1ccc(Nc2n[nH]c(=S)s2)cc1F,5.3,x,0.7,45.8*,-1.6,103.0
CO[C@H]1CN(C)C(=O)c2ccc(NC(=O)Nc3ccccc3F)cc2OC[C@H](C)N(C)C[C@H]1C,x,x,x,-0.4,x,x
Cc1ccc2nc(CSc3nnc(-c4ccco4)n3-c3ccccc3)cc(=O)n2c1,0.3,0.9,0.7,x,-2.9,97.0
O=C(COC(=O)c1cc(S(=O)(=O)N2CCOCC2)ccc1Cl)NC1CCCCC1,-4.1,x,-2.7,42.9*,4.6,100.0
CCOc1ccc(OCc2ccc(C(=O)N/N=C(\C)c3ccccn3)cc2)cc1,0.5,14.3,3.8,43.1*,-0.8,96.0
CCOc1ccccc1NC(=O)c1nc(-c2ccccc2)oc1C,-10.6,13.7,-6.2,43.0*,0.4,102.0
SMILES,DAGLB inh,VLA-4 inh,MT1-MMP act inh,FGF22 binding,Exocytosis inh,ABCB6 inh 2
CN1CCc2cc3c(c4c2[C@H]1[C@H](O)c1ccccc1-4)OCO3,-0.9,x,17.5,-0.2,0.6,90.0
O=C(C[C@H]1CC[C@@H]2[C@H](COC[C@H](O)CN2C(=O)c2ccc3c(c2)OCO3)O1)NC1CCCC1,x,x,x,-0.1,x,x
CCCCCN(C(=O)NC(=O)Nc1ccc(C)cc1C)S(C)(=O)=O,-0.7,-1.3,-3.0,43.0*,-5.7,100.0
COCCn1c(Cc2cccn2C)nnc1SCC(=O)NCc1ccc2c(c1)OCO2,0.6,-12.2,-2.2,43.7*,0.6,102.0
Cc1nc(Cc2nnc(SCC(=O)N3c4ccccc4NC(=O)C3(C)C)o2)cs1,0.2,x,1.5,43.4*,-5.8,99.0
N#Cc1cccc(NC(=O)CSc2nnc(-c3n[nH]c4ccccc34)o2)c1,-3.8,-2.6,2.4,1.9*,-2.5,99.0
CC(=O)c1ccc(NC(=S)NN2C(C)CCCC2C)cc1 (centres undefined),-2.3,13.9,2.7,43.3*,2.4,97.0
CN(C)/C=N/S(=O)(=O)c1ccc(Cl)cc1,-2.8,-2.6,1.2,43.0*,5.2,101.0
COc1ccc(CCn2nnc3ccccc3c2=O)cc1OC,1.0,x,-1.2,43.0*,-2.9,100.0
Cc1ccc(OCC(=O)OC(C)CN2CCCCC2)cc1 (centres undefined),1.2,10.9,4.4,-0.1,-7.1,99.0
CCN(CC)CCN(C(=O)Cn1nnc(-c2ccc(OC)c(OC)c2)n1)C(C(=O)NC1CCCC1)c1ccc(F)cc1 (centres undefined),2.9,0.7,5.1,1.7*,-0.9,100.0
O=C(CCl)N=c1sccn1Cc1ccc(Cl)cc1Cl,-1.5,0.0,-28.1,44.0*,18.7,86.0
O=C(C[C@@H]1CC[C@@H]2[C@H](COC[C@@H](O)CN2Cc2cccc(C(F)(F)F)c2)O1)NCc1ccncc1,x,x,x,0.1,x,x
O=[N+]([O-])c1ccc(N/N=C/c2ccccc2O)cc1,3.0,-18.6,-5.1,0.0,64.8*,103.0
CN(Cc1ccccc1)CC1CC(c2ccccc2)OC(c2ccc(NC(=O)CCCCCCC(=O)O)cc2)O1 (centres undefined),x,x,x,-0.2,x,x
CN1C(=O)c2cc(NC(=O)C3CC3)ccc2OC[C@@H]2O[C@H](CC(=O)NC3CCC3)CC[C@@H]21,x,x,x,-0.1,x,x
NS(=O)(=O)c1ccc(NC(=O)COC(=O)c2cnccn2)cc1,0.2,-1.6,-1.8,43.0*,-8.8,100.0
COc1ccc(C(=O)NNC(=O)c2cccc3ccccc23)cc1,-0.9,x,3.9,43.7*,-2.1,94.0
CCOC(=O)N1CCC(NCCNC(=O)c2ccco2)CC1,0.8,-5.4,3.2,44.0*,8.1,96.0

# Screens deposited in PubChem by several laboratories.
